The text below walks through data of ChEMBL document CHEMBL1134646, “Quadruplex-interactive agents as telomerase inhibitors: synthesis of porphyrins and structure-activity relationship for the inhibition of telomerase” (J Med Chem, 2001).

For orientation: inhibition means the drop in the measured response relative to a control, in per cent. For orientation: IC50 means the concentration at which inhibition is half-maximal.

For assay [1], the target named is T1, Telomerase reverse transcriptase (Homo sapiens, UniProt O14746). The assay can be described thus: Effect of combination of charged and hydrogen bonding groups on telomerase inhibition at 25 uM. Summed up:
(§1)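 HeLa cell extract (60 µg total protein) as the telomerase source in a primer-extension assay with 1 µM 5′-biotinylated (TTAGGG)3 primer, 1.2 µM 32P-dGTP, and 1 mM each of dATP and dTTP. Buffer was Tris-OAc at pH 8.5 with KOAc, MgCl2, BME and spermidine. Porphyrin was fixed at 25 µM and reactions ran at 37 °C for 30 min. Products were run on 8% denaturing PAGE and quantified by autoradiogram densitometry, giving % inhibition relative to a porphyrin-free control.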

The target in assay [2] is T1, Telomerase reverse transcriptase. The assay is described as follows: Effect of uncharged hydrogen bonding group on telomerase inhibition at 25 uM. The gist of the method: as §1
Assay [3] shares this target. The assay can be described thus: Effect of meso group on telomerase inhibition at 25 uM. The gist of the method:
as §1

Assay [4] has the same target. The assay is described as follows: Dependence of telomerase inhibition on the ability to stack with G-tetrads. The following applies: concentration not given here. Summed up: as §1
The target is the same in assay [5]. The assay can be described thus: Effect of substituent bulk on telomerase inhibition at 25 uM. Summed up: as §1
Assay [6] has the same target. The assay can be described thus: Effect of varying the number and disposition of charged groups around the compound nucleus on telomerase inhibition at 25 uM. The gist of the method: as §1
The target is the same in assay [7]. The assay can be described thus: Apparent telomerase inhibition by mixed mechanism.
Assay [8] shares this target. The assay can be described thus: Apparent telomerase inhibition by G-quadruplex mechanism.
Assay [9] shares this target. The assay is described as follows: Percentage inhibition of human telomerase at 25 uM concentration in HeLa cell. The assay is classed as cell-based. The gist of the method:
as §1

Molecules are shown by their SMILES. “And” between values parts separate entries of the source, which are not always exact repeats. Equal values may be shown once.

T1 sequence (O14746 whole entry): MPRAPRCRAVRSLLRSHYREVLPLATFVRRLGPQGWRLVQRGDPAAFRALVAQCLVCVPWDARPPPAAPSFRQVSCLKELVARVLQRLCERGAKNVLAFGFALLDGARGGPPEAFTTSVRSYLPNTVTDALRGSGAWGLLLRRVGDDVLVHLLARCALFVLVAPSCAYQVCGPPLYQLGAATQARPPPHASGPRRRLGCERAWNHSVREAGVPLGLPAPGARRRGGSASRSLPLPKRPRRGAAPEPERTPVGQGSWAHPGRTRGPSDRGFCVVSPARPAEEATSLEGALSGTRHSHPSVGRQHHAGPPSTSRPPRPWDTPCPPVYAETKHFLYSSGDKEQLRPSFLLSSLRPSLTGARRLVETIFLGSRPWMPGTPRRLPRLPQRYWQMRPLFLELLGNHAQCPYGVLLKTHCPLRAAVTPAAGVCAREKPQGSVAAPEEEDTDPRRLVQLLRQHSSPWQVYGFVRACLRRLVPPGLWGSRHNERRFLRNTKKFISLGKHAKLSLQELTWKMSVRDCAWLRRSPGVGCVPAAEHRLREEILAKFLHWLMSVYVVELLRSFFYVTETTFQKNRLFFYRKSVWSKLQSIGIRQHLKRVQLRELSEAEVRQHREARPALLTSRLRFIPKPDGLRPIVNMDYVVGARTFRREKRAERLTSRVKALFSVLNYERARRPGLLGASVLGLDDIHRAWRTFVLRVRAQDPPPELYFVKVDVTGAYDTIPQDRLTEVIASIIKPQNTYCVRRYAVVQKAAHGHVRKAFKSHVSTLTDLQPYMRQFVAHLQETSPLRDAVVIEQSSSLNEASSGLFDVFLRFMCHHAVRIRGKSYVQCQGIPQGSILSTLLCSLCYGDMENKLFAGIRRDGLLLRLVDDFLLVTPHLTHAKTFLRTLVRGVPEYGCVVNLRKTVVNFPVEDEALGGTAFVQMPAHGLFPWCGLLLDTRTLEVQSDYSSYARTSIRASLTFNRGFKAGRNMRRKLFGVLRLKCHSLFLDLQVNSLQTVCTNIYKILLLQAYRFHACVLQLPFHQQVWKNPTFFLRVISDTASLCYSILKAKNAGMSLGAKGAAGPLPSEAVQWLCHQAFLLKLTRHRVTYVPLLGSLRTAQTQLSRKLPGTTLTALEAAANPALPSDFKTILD

Turning to `C[n+]1cc(-c2c3nc(c(-c4cc5ccccc5[n+](C)c4)c4ccc([nH]4)c(-c4cc5ccccc5[n+](C)c4)c4ccc([nH]4)c(-c4cc5ccccc5[n+](C)c4)c4nc2C=C4)C=C3)cc2ccccc21`, the inhibition in assay [1] amounted to 30%; in assay [2], 28%; in assay [3], 32%; in [4], 14%; in [5], 28%; in assay [6], 37%.
Regarding `C[n+]1cccc(-c2c3ccc([nH]3)c(-c3cc4ccccc4[n+](C)c3)c3nc(c(-c4cc5ccccc5[n+](C)c4)c4nc(c(-c5cc6ccccc6[n+](C)c5)c5ccc2[nH]5)C=C4)C=C3)c1`, in assay [7], the half-inhibitory concentration (IC50) turned out to be 5 µM.
Take `C[n+]1cccc(-c2c3nc(c(-c4ccc[n+](C)c4)c4ccc([nH]4)c(-c4ccc[n+](C)c4)c4ccc([nH]4)c(-c4ccc[n+](C)c4)c4nc2C=C4)C=C3)c1`: the IC50 in assay [8] is 25 µM and 12 µM. Besides, the inhibition in assay [5] came to 50%.
`C[n+]1ccc(-c2c3nc(c(-c4cc[n+](C)cc4)c4ccc([nH]4)c(-c4cc[n+](C)cc4)c4ccc([nH]4)c(-c4cc[n+](C)cc4)c4nc2C=C4)C=C3)cc1`: the inhibition in [1] was determined as 60%; in [2], 60%; in assay [3] it was 67%; in assay [4] it was 66%; in assay [5] it was 60%; in assay [6], 62%.
As to `OCC[n+]1ccc(-c2c3nc(c(-c4cc[n+](CCO)cc4)c4ccc([nH]4)c(-c4cc[n+](CCO)cc4)c4ccc([nH]4)c(-c4cc[n+](CCO)cc4)c4nc2C=C4)C=C3)cc1`, the IC50 in assay [7] was found to be 30 µM.
Turning to `C[n+]1ccc(-c2c3nc(c(-c4cc[n+](C)cc4)c4ccc([nH]4)c(-c4cc[n+](C)cc4)c4nc(c(-c5cc[n+](C)cc5)c5ccc2[nH]5)C=C4)C=C3)cc1` [TMPYP4 CHLORIDE], the concentration for half-maximal inhibition (IC50) in [8] is 6.25 µM and 10 µM.
Molecule `CC1=C(CCNCCN)c2cc3[nH]c(cc4[nH]c(cc5nc(cc1n2)C(C)=C5CCNCCN)c(C)c4CCNCCN)c(CCNCCN)c3C` yielded an inhibition in assay [9] of 0%.
Consider `C[n+]1ccc(-c2c3nc(c(-c4ccc(C(=O)NCCBr)cc4)c4nc(c(-c5cc[n+](C)cc5)c5ccc([nH]5)c(-c5cccc(C(=O)NCCBr)c5)c5ccc2[nH]5)C=C4)C=C3)cc1`, for which the concentration for half-maximal inhibition (IC50) in assay [7] is 15 µM.
On to `C[n+]1cccc(-c2c3nc(c(-c4cc5ccccc5[n+](C)c4)c4ccc([nH]4)c(-c4ccc[n+](C)c4)c4nc(c(-c5cc6ccccc6[n+](C)c5)c5ccc2[nH]5)C=C4)C=C3)c1`, for which the half-maximal inhibitory concentration (IC50) in assay [7] is 10 µM.
